Assay outcomes as filed in PubChem BioAssay.
This is a sample that favours compounds with a hit; in the whole collection about 3.5% have one here.
MrgX1 antagonist – antagonists of human MrgX1 receptor, primary screen, HEK293 cells, Fluo-4 calcium flux | Mas-related G-protein coupled receptor member X1 (Homo sapiens), Q96LB2 | BAM8-22 antagonism; hits give low values | B-score at 10 µM | hit rate 1.3% among 310,000 | AID 588676, 2011;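 active = calcium-response B-score plate-corrected more than 3 library SD below zero, starting fluorescence within 5 deviations, no agonist response on first addition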;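 also: peak minus trough fluorescence over baseline after final BAM8-22 challenge near maximal dose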
Target sequence (Q96LB2 whole entry, looked up): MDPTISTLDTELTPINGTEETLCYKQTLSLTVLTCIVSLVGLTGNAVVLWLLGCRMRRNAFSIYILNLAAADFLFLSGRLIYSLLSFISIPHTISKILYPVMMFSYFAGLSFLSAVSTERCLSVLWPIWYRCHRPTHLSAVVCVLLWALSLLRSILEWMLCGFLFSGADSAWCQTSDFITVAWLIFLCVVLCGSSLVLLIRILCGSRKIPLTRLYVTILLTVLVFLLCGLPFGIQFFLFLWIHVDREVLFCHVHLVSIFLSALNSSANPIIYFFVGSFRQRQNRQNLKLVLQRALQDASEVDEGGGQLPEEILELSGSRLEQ
MrgX1 PAM – positive allosteric modulators of MrgX1, primary screen, HEK293 cells, Fluo-4 calcium flux | FDSS; hits give high values | hit rate 0.63% among 310,000 | B-score at 10 µM;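 active = plate-corrected calcium response at least 3 library SD above typical, normal starting fluorescence, not activating the receptor alone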;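 also: compound read alongside a low EC10 to EC30 dose of BAM8-22 agonist; peak minus trough fluorescence over baseline measured at the second addition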
MrgX1 agonist – agonists of human MrgX1 receptor, primary screen, HEK293 cells, Fluo-4 calcium flux; Mas-related G-protein coupled receptor member X1 (Homo sapiens), Q96LB2; B-score at 10 µM; hit rate 0.44% among 310,000; Fluo-4 calcium fluorescence, agonist mode; hits give high values;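 active = calcium response B-score plate-corrected fluorescence ratio at least 3 library SD, with starting fluorescence B-score inside 5 SD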
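Assay system: MrgX1-expressing HEK293 cells / Amount: fifteen thousand cells per well / Doses: test compound in the initial addition of three / Timing: cells plated overnight, dye loaded 0.5 h 37 °C, 0.5 h room temperature / Technique: kinetic calcium dye fluorescence, Fluo-4 NW / Control set: positive and negative controls per plate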
RGS4 block – RGS4 inhibitors, primary screen, cell-based, HEK293 M3R inducible RGS4, calcium flux; hit rate 0.45% among 310,000; B-score at 10 µM; AID 463165, 2010; Fluo-4 calcium flux; hits give high values; triggered by carbachol at its EC20;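 active = B-score, a plate-corrected calcium signal, over three deviations above library mean, with baseline fluorescence within five deviations of library mean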;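 also: RGS4 expression induced by doxycycline in cells with stable M3 receptor; B-score is computed from the integrated fluorescence ratio over baseline after carbachol; higher B-score means a larger calcium signal and so more RGS4 inhibition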
Target sequence (P49798 whole entry, looked up): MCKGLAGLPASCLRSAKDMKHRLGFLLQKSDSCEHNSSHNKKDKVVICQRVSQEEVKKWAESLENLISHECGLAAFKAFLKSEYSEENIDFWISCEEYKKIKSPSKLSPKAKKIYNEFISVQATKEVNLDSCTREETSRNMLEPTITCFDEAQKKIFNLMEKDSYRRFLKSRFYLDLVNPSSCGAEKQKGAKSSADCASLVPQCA
RGS4 pot – RGS4 potentiators or activators, primary screen, cell-based, HEK293 M3R inducible RGS4, calcium flux; carbachol calcium flux Fluo4; hits give low values; B-score at 10 µM; hit rate 0.92% among 310,000;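 active = B-score of the integrated calcium signal more than 4 SD below the library mean, with starting fluorescence not abnormally high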;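 also: negative B-score means reduced calcium response which marks RGS4 activation or potentiation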
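Assay system: HEK293 FlpIn-TREx cells, stable M3R, doxycycline-inducible RGS4 / Probe or stimulus: carbachol, ECmax concentration / Times: overnight RGS4 induction, 30 min dye load 37 °C, 20 min compound RT / Signal: kinetic calcium fluorescence imaging with Fluo4-AM dye, 2 µM / Measure: Agonist-evoked peak-minus-minimum fluorescence over baseline, integrated ratio, B score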
RGS4 inh valid – enhanced carbachol calcium response, M3R/RGS4 cells, RGS4 inhibitor project, cell-based, validation screen, HEK293 M3R/RGS4, calcium flux; shares compounds with RGS4 block; calcium response, % at 10 µM; carbachol calcium Fluo-4 fluorescence; carbachol added at its EC20; 0 = buffer wells, 100 = carbachol control; hit rate 65% among 1,700;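 active = duplicate-averaged calcium response above the buffer-only control mean plus 5 SD of those controls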;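 also: integrated fluorescence ratio F max minus min over baseline F0; higher response in RGS4-induced cells means RGS4 inhibition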
M3R Ca ctr – carbachol calcium response in non-induced M3R cells, confirmation, counter-screen for RGS4 inhibitor project, cell-based, HEK293 M3R. AID 493000, 2010. activity (percent), % at 10 µM. carbachol calcium Fluo-4; submaximal (EC20) carbachol stimulus; buffer wells 0%, carbachol control wells 100%. hit rate 20% among 1,900. shares compounds with RGS4 block; call rule not given here;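 also: RGS4 induction absent so cells express M3R without RGS4; higher means more calcium signal and flags a non-specific hit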
M3R basal Ca ctr – signal in non-induced cells without carbachol, RGS4 inhibitor counter-screen | shares compounds with RGS4 block | AID 493001 | hit rate 22% among 1,900 | calcium response (agonist-mode artifact), % at 10 µM | HEK293 M3R/RGS4 non-induced, Fluo-4 calcium, no carbachol; normalised: buffer wells 0%, carbachol wells 100%;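 active = duplicate-averaged calcium rise in uninduced cells above buffer wells' mean plus 5 SD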
Numbers stand for hits; 0 = inactive; - = no result given.

SMILES | MrgX1 antagonist | MrgX1 PAM | MrgX1 agonist | RGS4 block | RGS4 pot | RGS4 inh valid | M3R Ca ctr | M3R basal Ca ctr
CC1CCCN(Cc2csc(N)n2)C1 (stereo not given) | 0 | 0 | 0 | 0 | 0 | - | - | -
Cc1ccc(CNCCCSc2ncccn2)cc1 | 0 | 0 | 0 | 0 | 0 | - | - | -
OCC[C@H]1C[C@@H](O)[C@H](O)[C@]2(CCc3ccccc3CO2)O1 | 0 | 0 | 0 | - | - | - | - | -
O=C(CN(Cc1ccc(Cl)c(Cl)c1)S(=O)(=O)c1ccccc1)N/N=C\c1ccc2c(c1)OCO2 | 0 | 0 | 0 | 6.7 | 0 | 18% | 0 | 0
COc1cccc(/C=N/NC(=O)c2cnn(-c3ccccc3)c2N)c1 | 0 | 0 | 0 | 0 | 0 | - | - | -
COc1ccc(OC)c(S(=O)(=O)N2CCCC(C(=O)N3CCOCC3)C2)c1 (stereo not given) | 0 | 0 | 0 | 4.8 | 0 | 0 | 0 | 0
S=C(Nc1ccc(Cl)cc1)NC1CC2CCC(C1)N2Cc1ccccc1 (stereo not given) | 0 | 0 | 0 | 0 | 0 | - | - | -
CCCCCCc1cc2cc(-c3nnc(-c4ccccc4OC)o3)c(=O)oc2cc1O | 0 | 0 | 0 | 0 | 0 | - | - | -
CCn1c(=O)c2cc(C(=O)N(C)c3cc(C)ccc3OC)sc2c2ccccc21 | 0 | 0 | 0 | 6.05 | 0 | 30.5% | 59.5% | 0
CC(C)(C)c1ccc(-c2nc(NCc3cccnc3)c3ccccc3n2)cc1 | 0 | 0 | 0 | 8.63 | 0 | 18.0% | 0 | 0
Cc1ccc(SCc2[nH]nc3c2C2(C(=O)Nc4ccc([N+](=O)[O-])cc42)C(C#N)=C(N)O3)cc1 (stereo not given) | 0 | 0 | 0 | 6.07 | 0 | 0 | 0 | 0
O=C(CCCc1ccccc1)NCc1ccccc1Cl | 0 | 0 | 0 | 0 | 0 | - | - | -
O=C(COC(=O)c1ccc(Br)cc1)NCCN1C(=O)CSC1=O | 0 | 0 | 0 | 0 | 0 | - | - | -
CCOc1ccc(NCc2nnc(SCc3ccc(Cl)cc3)n2-c2ccccc2)cc1 | 0 | 0 | 0 | 0 | 0 | - | 0 | 0
COC(=O)c1ccc(NC(=O)CN2CCN(c3ccccn3)CC2)cc1 | 0 | 0 | 0 | 0 | 0 | - | - | -
COc1ccc(S(=O)(=O)/N=C2/C=CC(=O)C(C)=C2C)cc1 | 0 | 0 | 0 | 0 | 0 | - | - | -
CC1(C)Cc2c(C#N)c(N3CCCC3)nc(-c3ccco3)c2CO1 | 0 | 0 | 0 | 8.5 | 0 | 6.0% | 0 | 13%
COc1cccc(CN(C(=O)c2cnccn2)C(C(=O)NC2CCCCC2)c2cc(OC)c(OC)c(OC)c2)c1 (stereo not given) | 0 | 0 | 0 | 0 | 0 | - | - | -
O=C(N/N=C/c1ccco1)c1cccc(S(=O)(=O)Nc2ccccc2Cl)c1 | 0 | 0 | 0 | 0 | 0 | - | - | -
O=C1c2[nH]nc(-c3ccccc3O)c2C(c2ccccc2)N1Cc1ccco1 (stereo not given) | 0 | 0 | 0 | 12 | 0 | 6.0% | 0 | 0
Cc1ccc(Nc2nc(N)nc(CCl)n2)cc1 | 0 | 0 | 0 | 4.7 | 0 | 7.0% | 0 | 0
O=C(OCn1ncc(Br)c(Br)c1=O)c1ccc(F)cc1 | 0 | 0 | 0 | 13 | 0 | 24% | 0 | 0
CC1=C(C)C(OCCBr)N(c2cc(O)c(Cl)cc2F)C1=O (stereo not given) | 0 | 0 | 0 | 0 | 0 | - | - | -
O=C(c1cccc(S(=O)(=O)Nc2ccc(Br)cc2)c1)N1CCC1 | 0 | 0 | 0 | 0 | 0 | - | - | -
Oc1ccc(N=C/C=C/c2cccc(Br)c2)cc1-c1nc2ccccc2s1 | 0 | 0 | 0 | 8.6 | 0 | 0 | 0 | 0
